Data set [1] concerns the target T1, Tyrosinase (Agaricus bisporus) (UniProt O42713).
T1 sequence (whole entry): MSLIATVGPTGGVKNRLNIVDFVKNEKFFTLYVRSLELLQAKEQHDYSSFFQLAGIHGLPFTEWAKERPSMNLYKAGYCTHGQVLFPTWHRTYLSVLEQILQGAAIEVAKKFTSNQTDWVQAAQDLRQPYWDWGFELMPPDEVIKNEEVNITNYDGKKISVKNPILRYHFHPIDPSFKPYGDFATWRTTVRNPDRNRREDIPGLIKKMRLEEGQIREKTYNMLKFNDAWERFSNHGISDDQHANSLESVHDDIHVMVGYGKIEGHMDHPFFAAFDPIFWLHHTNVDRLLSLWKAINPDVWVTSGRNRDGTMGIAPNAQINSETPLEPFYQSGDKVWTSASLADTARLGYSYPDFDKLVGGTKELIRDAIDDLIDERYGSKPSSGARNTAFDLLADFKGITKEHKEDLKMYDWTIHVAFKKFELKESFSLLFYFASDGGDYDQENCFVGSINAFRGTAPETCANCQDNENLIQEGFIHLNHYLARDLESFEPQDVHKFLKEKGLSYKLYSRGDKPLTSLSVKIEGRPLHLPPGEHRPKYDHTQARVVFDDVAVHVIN
Kind of data set: (§1) Inhibition of mushroom tyrosinase-mediated L-tyrosine hydroxylation after 30 mins by ELISA. Put shortly:
(§2)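 Mushroom tyrosinase with L-tyrosine substrate; dipotassium hydrogen phosphate buffer as vehicle control. Mixture held 25 °C for 30 min, dopachrome read at 475 nm. Inhibition % = (1 − ABSsample/ABScontrol) × 100. IC50 from regression of the dose–response curve; triplicate, mean ± SD of 3 independent runs.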
Background: An ELISA detects its analyte on a solid surface through an enzyme-linked reagent.

Data set [2] concerns the target T2, Tyrosinase (Agaricus bisporus, UniProt O42713).
T2 sequence (O42713 whole entry): T1 sequence (whole entry)
Put plainly: Mixed-type inhibition of mushroom tyrosinase-mediated L-tyrosine oxidation assessed as enzyme-inhibitor complex after 10 mins by Lineweaver-Burk plot analysis.

Data set [3] can be described thus: Cytotoxicity against mouse B16/F10 cells at 1 mM after 24 hrs by MTT assay. In kind it is cell-based. The note with it: b16-f10, 24 h, 1000 µM. Put shortly:
(§3)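 B16/F10 cells in DMEM with 10% FBS, penicillin, streptomycin and amphotericin at 37 °C, 5% CO2. Seeded 3 × 10^4 per well, adhered 24 h, exposed to 1 or 2 mM compound in fresh DMEM for 24 h. MTT (0.5 mg/mL in PBS) added for 40 min at 37 °C; formazan dissolved in DMSO, A570 read. Viability as % of untreated control; triplicate.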

A further data set deals with B16-F10. Kind of data set: (§4) Antimelanogenic activity in mouse B16/F10 cells assessed as inhibition of alpha-MSH-induced melanin formation at 1 mM after 24 hrs by ELISA relative to control. In kind it is functional. The method, boiled down:
(§5)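 B16/F10 cells seeded 1 × 10^5 per well, grown 48 h at 37 °C, 5% CO2; stimulated with 100 nM α-MSH for 24 h, then exposed to 1 mM test agent (kojic acid reference) for 24 h. After PBS washes, pellets dissolved in 1 N NaOH/10% DMSO, 1 h at 80 °C; A405 read. Content = sample/control × 100%; triplicate, mean ± SD.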

Data set [4] has as its target T2, Tyrosinase. Described as §1. Put shortly:
as §2

The target in data set [5] is T1, Tyrosinase (Agaricus bisporus). Kind of data set: Mixed-type inhibition of mushroom tyrosinase-mediated L-tyrosine oxidation assessed as enzyme-substrate-inhibitor complex after 10 mins by Lineweaver-Burk plot analysis.
The nature of data set [6]: as §4. The note with it: B16-F10, 24 h. The data set is classed as functional. Put shortly:
as §5

Data set [7] can be described thus: Cytotoxicity against mouse B16/F10 cells at 2 mM after 24 hrs by MTT assay. In kind it is cell-based. Conditions: b16-f10, 24 h, 2000 µM. Put shortly:
as §3

The target of data set [8] is T2, Tyrosinase. Kind of data set: Noncompetitive inhibition of mushroom tyrosinase-mediated L-tyrosine oxidation assessed as enzyme-inhibitor complex after 10 mins by Lineweaver-Burk plot analysis.
Data set [9] addresses T1, Tyrosinase (Agaricus bisporus). Kind of data set: Noncompetitive inhibition of mushroom tyrosinase-mediated L-tyrosine oxidation assessed as enzyme-substrate-inhibitor complex after 10 mins by Lineweaver-Burk plot analysis.

The source made the active and inactive calls. The calls are words filed in the database; no cut-off is given here.

Regarding `Cn1ccn(CC(N)C(=O)O)c1=S` (stereo not drawn), the inhibition entry in data set [1] was “inactive”.
For the molecule `COC(=O)C(N)Cn1ccn(C)c1=S` (stereo not drawn), in [1], the inhibition result is “inactive”.
Turning to `COC(=O)C(Cn1ccn(C)c1=S)NC(=O)OC(C)(C)C` (stereo not drawn), in [1], the inhibition result was “inactive”.
As to `Sc1ncc[nH]1`, the Ki at Tyrosinase [2] amounted to 570 µM. Moreover, the Activity entry in data set [3] is listed as “Toxic”. Further, in the data set with B16-F10, the inhibition result was “Active”. 4110 µM corresponded to half-maximal inhibition at Tyrosinase [4] (IC50). Also, the inhibition entry in data set [1] is “Dose-dependent effect”. In addition, the Kis in [5] amounted to 2.8 mM.
Take `Cn1ccnc1S` [METHIMAZOLE]: in [6], the inhibition at 1000 µM came to 88.7%. Besides, in data set [1], the inhibition result was “Dose-dependent effect”. In addition, the Kis in data set [5] is 1.91 mM.
As for `O=c1cc(CO)occ1O` [KOJIC ACID], in [6], the inhibition at 1000 µM came to 56.9%.
Regarding `Cn1cc[nH]c1=S` [METHIMAZOLE], the inhibitory constant (Ki) at Tyrosinase [2] stood at 470 µM. In addition, the Activity result in data set [7] is given as “Toxic”. For the same molecule, the IC50 against Tyrosinase [4] turned out to be 1430 µM.
In the case of `Cn1ccn(C(=O)OC(C)(C)C)c1=S`, the Ki on Tyrosinase [8] came to 1750 µM. For the same molecule, the Activity entry in data set [3] and in data set [7] was “Non-toxic” each time. In addition, in data set [9], the Kis was 1.75 mM. Further, the inhibition at 1000 µM in data set [6] was found to be 49.3%. The IC50 at Tyrosinase [4] stood at 1450 µM. Further, in data set [1], the inhibition entry is “Dose-dependent effect”.

As usually defined, the inhibition is the relative decrease from the control value, in per cent. Usually Ki stands for the dissociation constant of the complex between target and ligand, obtained from inhibition or displacement. By IC50 is commonly meant the concentration that inhibits the measured activity by half. Low readings indicate higher potency, high ones lower potency.

Source of the values: ChEMBL document CHEMBL3259783, “Inhibitory effects of novel synthetic methimazole derivatives on mushroom tyrosinase and melanogenesis” (Bioorg Med Chem, 2014).
